Screening data (PubChem)
M18AAP inhibitor: PfM18AAP inhibitors, malaria aminopeptidase, primary screen, biochemical, QFRET, recombinant enzyme; AID 1822, 2009; H-Glu-NHMec fluorogenic cleavage; hit rate 1.2% among 290,000; inhibition, % at 7.35 µM;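 active = inhibition above the campaign mean inhibition over all tested compounds plus 3 SD, cut at about 28% in these data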
VIM-2 inh: VIM-2 metallo-beta-lactamase inhibitors, primary screen, biochemical, epi-absorbance readout, Pseudomonas aeruginosa enzyme; purified VIM-2, nitrocefin hydrolysis, epi-absorbance fluorescence; inhibition, % at 5.6 µM; hit rate 0.89% among 290,000;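 active = inhibition above the mean of all tested compounds plus 3 SD, cutoff set per screening run, cut at about 7.5% in these data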;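 note: red hydrolysis product quenches plate fluorescence so inhibitors raise well fluorescence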
HGIII-sPLA2 inh: human group III sPLA2 inhibitors, primary screen, biochemical, QFRET, BODIPY PC-A2 liposome substrate. inhibition, % at 12.2 µM. QFRET BODIPY PC-A2 liposome hydrolysis, fluorescence. hit rate 0.56% among 370,000. AID 743126, 2013;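 active = inhibition above mean plus 3 SD of compounds lying within the high and low control bounds, cut at about 19% in these data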
Target sequence (Q9NZ20 whole entry, looked up): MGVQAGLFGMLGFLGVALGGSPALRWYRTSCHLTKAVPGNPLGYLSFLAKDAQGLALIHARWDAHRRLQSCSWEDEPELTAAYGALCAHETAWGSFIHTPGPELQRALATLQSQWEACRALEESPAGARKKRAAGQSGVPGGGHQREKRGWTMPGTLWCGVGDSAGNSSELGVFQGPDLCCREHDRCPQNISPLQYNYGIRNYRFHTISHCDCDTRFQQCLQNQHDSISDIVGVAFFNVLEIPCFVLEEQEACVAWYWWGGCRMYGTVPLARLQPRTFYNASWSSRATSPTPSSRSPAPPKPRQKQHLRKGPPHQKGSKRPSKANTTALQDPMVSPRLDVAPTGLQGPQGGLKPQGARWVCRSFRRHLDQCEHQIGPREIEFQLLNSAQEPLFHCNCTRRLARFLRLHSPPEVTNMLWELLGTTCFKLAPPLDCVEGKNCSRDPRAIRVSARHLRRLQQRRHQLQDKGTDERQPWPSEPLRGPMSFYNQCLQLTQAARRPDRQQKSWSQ
IMP-1 inhibitor: IMP-1 metallo-beta-lactamase inhibitors, primary screen, biochemical, epi-absorbance readout, Pseudomonas aeruginosa enzyme. inhibition, % at 5.6 µM. AID 1556, 2009. metallo-beta-lactamase IMP-1 (Pseudomonas aeruginosa). hit rate 0.45% among 290,000. purified IMP-1, nitrocefin hydrolysis, epi-absorbance fluorescence;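 active = inhibition above the mean plus 3 SD of all compounds in the same screening run, cut at about 4.5% in these data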
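System: Purified IMP-1 | Read-out basis: Percent enzyme inhibition | Controls: IMP-1 with DMSO as 0%, enzyme-free DMSO as 100% | Replicates: One well per compound | Doses: 5.6 µM nominal single concentration | Detection: Epi-absorbance fluorescence, 480 nm excitation, 530 nm emission | Incubation: 25 °C, 15 min preincubation, 25 min reaction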
Of the large screens only hits and unclear results are named; the others gave an inactive call. An excerpt weighted towards active compounds, which were near 2.4% of everything screened.

O=C(c1cnn(C(=O)COc2ccc(Cl)cc2)c1)c1ccccc1O	M18AAP inhibitor 30
O=C(Nc1ccc(Nc2cccnc2)cc1)c1c[nH]c2ccccc12	HGIII-sPLA2 inh 25 (no result: M18AAP inhibitor, VIM-2 inh, IMP-1 inhibitor)
Nc1cccc2c1C(=O)N(CCOc1ccccc1F)C2=O	IMP-1 inhibitor 6.8
Cc1ccc(CC(=S)N2CCOCC2)cc1	M18AAP inhibitor 28.7
O=C1c2ccccc2C(=O)N1Cc1cccnc1	none
CSc1nc(C)cc(Oc2ccc(=O)n(C)n2)n1	none
Cc1ccc(CC2C(=O)N(c3ccccc3)C(=O)C2C)cc1 (stereo not given)	none
O=C1CCCc2oc3ccc(NS(=O)(=O)c4cccc5cccnc45)cc3c21	none
Oc1c(CN2CCOCC2)cc(COCc2ccccc2)c2cccnc12	VIM-2 inh 7.7
O=C(Cn1sc2ccccc2c1=O)Nc1ccc(Cl)cc1	none (no result: M18AAP inhibitor, VIM-2 inh, IMP-1 inhibitor)
O=C1CSC(=S)N1/N=C/C=C/c1ccccc1	M18AAP inhibitor 53.6
O=C1[C@H]2C[C@@]3(n4ccc5ccccc54)c4ccccc4N(S(=O)(=O)c4ccccc4)[C@H]3N2C(=O)CN1Cc1ccccc1	none (no result: M18AAP inhibitor, VIM-2 inh, IMP-1 inhibitor)
CC1(C)OC(=O)C(=Cc2ccc(-c3ccc(S(N)(=O)=O)cc3)o2)C(=O)O1	IMP-1 inhibitor 34.3
CC(C)(C)OC(=O)[C@H](Cc1ccccc1)NCC(=O)OCc1ccc(C(=O)NCc2ccccc2)cc1	none (no result: M18AAP inhibitor, VIM-2 inh, IMP-1 inhibitor)
CN1CCN(CC(=O)n2c3c(c4ccccc42)CCCC3)CC1	VIM-2 inh 9.9
S=C(NCc1ccccc1)N1CCCCC1	none
Cc1ccc(Nc2cc(C)c3c(O)cccc3n2)cc1C	none
CSc1nc(NCc2ccccc2)c2c3c(sc2n1)CN(C)CC3	none
CNC(=S)N/N=C(\C)c1cccc([N+](=O)[O-])c1	none
Oc1ccc(/C=N/NC(=S)Nc2cccnc2)cc1	M18AAP inhibitor 31
Cc1cc2occ(CC(=O)Nc3nnc(C4CC4)s3)c2cc1C	IMP-1 inhibitor 20
COC(=O)C(NC(=O)CCc1c(C)nc2c(c(C)nn2-c2ccccc2)c1C)C(C)C (stereo not given)	IMP-1 inhibitor 4.6
O=C(COc1cc(Cl)c(Cl)cc1Cl)Nn1cnnc1	M18AAP inhibitor 29.8
CCCCCCCCN1C(=O)[C@@H](CC(=O)NCc2cccs2)C[C@@]2(C(=O)OC)C1=C[C@H](C(C)C)O[C@@H]2C1CC1	none (no result: M18AAP inhibitor, VIM-2 inh, IMP-1 inhibitor)
COC(=O)c1ccc(Cn2ccc3ccc(-c4ccc5ccn(Cc6ccc(OC)cc6)c5c4)cc32)cc1	none (no result: M18AAP inhibitor, VIM-2 inh, IMP-1 inhibitor)
COC(=O)c1c(NC(=O)Cc2ccccc2)sc2c1CC(C)(C)NC2(C)C	M18AAP inhibitor 29
OCCCc1nc2n(n1)C(c1cccs1)C=C(c1ccccc1)N2 (stereo not given)	VIM-2 inh 8.4 (no result: HGIII-sPLA2 inh)
C=CCNc1nc(Nc2ccc([N+](=O)[O-])cc2)nc(OCC)n1	none
Cc1cc(/C=C2\SC(=S)NC2=O)c(C)n1C1CC1	VIM-2 inh 7.7
O=[N+]([O-])c1ccc(N2CCOCC2)cc1SCc1ccco1	M18AAP inhibitor 31
CNC(=O)CSc1nc2[nH]ncc2c(=O)[nH]1	M18AAP inhibitor 30.1
CN(C)C=Nc1nonc1-c1ccccc1	none
CCCN1CCN(CCCNC(=O)c2cc3c(=O)[nH]c4ccc(C)cc4c3s2)CC1	none
COC(=O)c1cccc(NC(=O)CSc2nnc(C)o2)c1	IMP-1 inhibitor 7.5
CCOC(=O)/C=c1\s/c(=C\c2ccc3c(c2)OCCO3)c(=O)n1CC(=O)NCC1CCCO1 (stereo not given)	IMP-1 inhibitor 4.7
CCOc1ccc(N2C(=O)C(Cl)=C(N3CCOCC3)C2=O)cc1	M18AAP inhibitor 29
CC1CC(=O)Nc2ccccc2N1C(=O)CSc1ccc2ccccc2n1 (stereo not given)	none (no result: M18AAP inhibitor, VIM-2 inh, IMP-1 inhibitor)
COc1cccc2c(NCc3ccccc3)nc(-n3c(N)nc4ccccc43)nc12	none (no result: M18AAP inhibitor, VIM-2 inh, IMP-1 inhibitor)
COc1cccc(Cn2cc(COC(=O)N3CCCC3)nn2)c1	none (no result: M18AAP inhibitor, VIM-2 inh, IMP-1 inhibitor)
COc1ccc(C(=O)CCC(=O)N2CCN(c3cccc(Cl)c3)CC2)cc1	none
COc1ccc(-c2ccc(SCC(=O)N3CCOCC3)nn2)cc1	none
CCN(CC)CCCNC(=O)c1cc2c(-c3cccc(OC)c3)nn(C)c2s1	none
COc1ccc(-c2coc3c(C)c4oc(=O)c(CCC(=O)O)c(C)c4cc23)cc1	VIM-2 inh 11.3 (no result: HGIII-sPLA2 inh)
CCCCNC(=O)C[C@H]1C[C@@]2(C(=O)OC)C(=C[C@H](C(C)C)O[C@@H]2C2CC2)N(Cc2ccco2)C1=O	none (no result: M18AAP inhibitor, VIM-2 inh, IMP-1 inhibitor)
Nc1c2c(nc3ccccc13)N(c1ccccc1)CC2	none (no result: M18AAP inhibitor, VIM-2 inh, IMP-1 inhibitor)
Cn1c(N=Nc2ccccc2)nc2ccccc21	none
CCOC(=O)N1CCC(NC(=O)c2ccc3c(c2)sc2nc(-c4cccc(OC)c4)cn23)CC1	M18AAP inhibitor 30 (no result: HGIII-sPLA2 inh)
O=c1c(=O)n(O)c2ccccc2n1O	IMP-1 inhibitor 11.2
N#CCc1nnc2n1-c1ccccc1CCC2	IMP-1 inhibitor 12
NNc1cc([N+](=O)[O-])cc2c1C(=O)N(Cc1ccccc1)S2=O (stereo not given)	M18AAP inhibitor 42
C/C(=N/OC(=O)c1ccc(Cl)cc1Cl)c1oc(C)nc1C	none
C[C@H]1[C@@H](OC(=O)NCc2cccnc2)CC[C@@]23CCCN2C(=O)CCC[C@@H]13	none (no result: M18AAP inhibitor, VIM-2 inh, IMP-1 inhibitor)
COc1ccc(/C=C2\SC(=O)N(CC(=O)NNC(=O)c3ccccc3O)C2=O)cc1	none
COc1ccc2cc(C)c3nnc(SCc4cccnc4)n3c2c1	VIM-2 inh 8.9
COP(=O)(O)C(Cc1ccccc1)NC(=O)OCc1ccccc1 (stereo not given)	none (no result: M18AAP inhibitor, VIM-2 inh, IMP-1 inhibitor)
Nn1cnc2c(ncn2C2OC(CO)C(O)C2O)c1=O (stereo not given)	none (no result: M18AAP inhibitor, VIM-2 inh, IMP-1 inhibitor)
CSCCC(C(=O)NC1CCCC1)n1c(-c2ccncc2)nc2ccccc21 (stereo not given)	none (no result: M18AAP inhibitor, VIM-2 inh, IMP-1 inhibitor)
OC1(Cc2ccccc2)CCN(c2ncnc3sccc23)CC1	none (no result: M18AAP inhibitor, VIM-2 inh, IMP-1 inhibitor)
Cc1ccc(NC(=O)CS(=O)CC(=O)Nc2ccccc2-c2ccc(C)o2)cc1 (stereo not given)	VIM-2 inh 9.1
COc1ccc(-c2nc(C#N)c(N3CCN(C(=O)c4ccco4)CC3)o2)cc1OC	IMP-1 inhibitor 7.7
Cc1ccccc1CSCC(=O)NC(=O)NCc1ccco1	none
Cn1nc(-c2ccc(OCC(=O)Nc3ccccc3)cc2)c2ccccc2c1=O	VIM-2 inh 9.3
